Test results from ChEMBL document CHEMBL3822375, “Preclinical Characterization of 3β-(N-Acetyl l-cysteine methyl ester)-2aβ,3-dihydrogaliellalactone (GPA512), a Prodrug of a Direct STAT3 Inhibitor for the Treatment of Prostate Cancer” (J Med Chem, 2016).
The source made the active and inactive calls. The rule behind the calls is not given here.

How the values were obtained:
Mus musculus [1] = assay: Toxicity in CD1 mouse assessed as change in body weight at 40 mg/kg, administered as single dose through oral gavage measured on day 1 (reference value: 33.5 +/- 4.34 g); type: organism-based; settings: in vivo
Mus musculus [2] = assay: Tmax in mouse plasma assessed as galiellalactone level at 100 mg/kg, po by LC-MS/MS analysis; type: ADME, organism-based; settings: in vivo
Mus musculus [3] = assay: Cmax in mouse plasma assessed as galiellalactone level at 100 mg/kg, po by LC-MS/MS analysis; type: ADME, organism-based; parameters: dose 100 mg/kg, route oral; settings: in vivo
Summary of the method: (§1)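 Single dose to mice; oral, iv or ip as listed, in 5% DMSO/50 mM citrate buffer pH 4.0 (dosing solutions 0.5, 2 or 5 mg/mL). Oral dosing at 20 mL/kg. Terminal blood under barbiturate anaesthesia at eight time-points to 8 h, n=3 mice per time-point, EDTA plasma. Acetonitrile precipitation with internal standard, LC-MS/MS against plasma calibration lines. Non-compartmental analysis on mean data, trapezoidal AUC.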

Mus musculus [4] = assay: Toxicity in CD1 mouse assessed as change in body weight at 200 mg/kg, administered as single dose through oral gavage measured on day 8 (reference value: 32.28 +/- 4.42 g); type: organism-based; settings: in vivo
Mus musculus [5] = assay: AUC (0 to t) in mouse plasma assessed as galiellalactone level at 40 mg/kg, po by LC-MS/MS analysis; type: ADME, organism-based; settings: in vivo; summary of the method: as §1
Plasma = assay: Half life in rat plasma assessed as formation of galiellalactone at 5 uM by LC-MS/MS analysis; type: ADME, cell-free
Summary of the method: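 Plasma of each species incubated at 37 °C with compound at 5 µM initial, 1% DMSO, n=2. Simvastatin and eucatropine run as controls. Aliquots taken at 0, 5, 15, 30 and 60 min and quenched with acetonitrile containing internal standard, then analysed by LC-MS/MS.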

Mus musculus [6] = assay: Toxicity in CD1 mouse assessed as change in body weight at 200 mg/kg, administered as single dose through oral gavage measured on day 4 (reference value: 34.68 +/- 4.71 g); type: organism-based; settings: in vivo
Mus musculus [7] = assay: AUC (0 to infinity) in mouse plasma at 40 mg/kg, po by LC-MS/MS analysis; type: ADME, organism-based; parameters: dose 40 mg/kg, route oral, time infinity; settings: in vivo; summary of the method: as §1
Mus musculus [8] = assay: Toxicity in CD1 mouse assessed as effect on histopathological parameters at 40 to 400 mg/kg, administered as single dose through oral gavage; type: organism-based; settings: in vivo
Summary of the method: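 Male CD1 mice, 7 weeks old, 5 per group, given one oral gavage dose of 40, 200 or 400 mg/kg in 50 mM citrate buffer, pH 4.0, 5% DMSO, alongside a vehicle control group. Clinical signs, clinical pathology and histopathology were assessed, with the study ending on day 8.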

Hepatocyte = assay: Prodrug conversion in mouse hepatocytes assessed as formation of 3-beta-(N-Acetyl-L-cysteine)-2a-beta,3-dihydrogaliellalactone after 2 hrs by UPLC-MS analysis; type: ADME, cell-based
Summary of the method: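 Cryopreserved mouse hepatocytes incubated with an initial 10 µM test item (DMSO stock) in Celsis InVitro HI medium, pH 7.4, 37 °C. Cell viability checked by Trypan blue. Sampled at 0 and 120 min and stopped with an equal volume of acetonitrile. Analysed by UPLC/Q-TOF-MS.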

[9] = Toxicity in CD1 mouse at 40 to 400 mg/kg, administered as single dose through oral gavage; type: organism-based; settings: in vivo
Summary of the method: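 Male CD1 mice, 7 weeks old (27.0–38.5 g), 5 per group, given one oral gavage dose of 40, 200 or 400 mg/kg as a solution in 50 mM citrate buffer pH 4.0 with 5% DMSO. Vehicle-only control group. Weighed at randomization, day 1 before dosing, day 4 and day 8 (study end). Clinical signs, clinical pathology and histopathology were assessed to set the MTD.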

Mus musculus [10] = assay: Apparent half life in mouse plasma assessed as galiellalactone level at 10 mg/kg, po by LC-MS/MS analysis; type: ADME, organism-based; settings: in vivo; summary of the method: as §1
[11] = Downregulation of BCL2 mRNA expression in human DU145 cells xenografted in NMRI nude mouse at 40 mg/kg, po administered 5 times per week for 4 weeks by qPCR analysis; type: functional, organism-based; settings: DU-145
Summary of the method: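 Half of each DU145 xenograft tumour was snap frozen for mRNA. MCL1 and BCL2 measured by quantitative real-time PCR: 10 min at 95°C, then 40 cycles of 95°C 15 s and 60°C 60 s. Comparative Ct method, normalized to HMBS and SDHA.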

[12] = Chemical stability of the compound in phosphate buffer saline assessed as half life at 10 uM at pH 7.4 by LC-MS/MS analysis; type: physicochemical; settings: phosphate buffered saline
Summary of the method: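 Compound diluted from DMSO (or methanol) stock to 10 µM, 2% solvent final, n=2. Matrix was 0.1 M PBS pH 7.4, or […] HCl with 2 mg/mL NaCl adjusted to pH 1.2. Mixed on a shaker; sampled at nominal 5, 15, 30 and 60 min plus T=0. LC-MS/MS with internal standard; % remaining relative to T=0. Formation of parent also monitored.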

Mus musculus [13] = assay: Toxicity in CD1 mouse assessed as change in body weight at 400 mg/kg, administered as single dose through oral gavage measured on day 1 (reference value: 33.5 +/- 4.34 g); type: organism-based; settings: in vivo
Mus musculus [14] = assay: AUC (0 to t) in mouse plasma assessed as galiellalactone level at 10 mg/kg, po by LC-MS/MS analysis; type: ADME, organism-based; settings: in vivo; summary of the method: as §1
DU-145 [15] = assay: Antiproliferative activity against human DU145 cells xenografted in NMRI nude mouse assessed as reduction in Ki67 ratio at 40 mg/kg, po administered 5 times per week for 4 weeks by Ki67 staining-based immunohistochemical analysis; type: functional, organism-based
Summary of the method: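 Tumours from the oral DU145 xenograft study were fixed in formaldehyde and sectioned. IHC used the EnVision Flex kit with anti-Ki67 and anti-pSTAT3 antibodies, imaged at 10× bright field. Ki67 scored as Ki67-positive cells over total cells.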

Mus musculus [16] = assay: Toxicity in CD1 mouse assessed as change in body weight at 40 mg/kg, administered as single dose through oral gavage measured on day 8 (reference value: 32.28 +/- 4.42 g); type: organism-based; settings: in vivo
DU-145 [17] = assay: Antitumor activity against human DU145 cells xenografted in NMRI mouse assessed as reduction of tumor growth rate at 40 mg/kg, po administered 5 times per week for 4 weeks measured on day 26 and day 29 relative to vehicle-treated control; type: functional, organism-based
Summary of the method: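 NMRI-nude male mice given 1.5 million DU145 cells s.c. in the flank. After four weeks, split into two groups of ten. Oral gavage with compound at 40 mg/kg or vehicle (50 mM citrate pH 4.0, 2% DMSO), daily five times per week for four weeks. Caliper measurement twice weekly; volume = width × length × height × 0.52.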

Mus musculus [18] = assay: Cmax in mouse plasma assessed as galiellalactone level at 40 mg/kg, po by LC-MS/MS analysis; type: ADME, organism-based; parameters: dose 40 mg/kg, route oral; settings: in vivo; summary of the method: as §1
Mus musculus [19] = assay: AUC (0 to infinity) in mouse plasma assessed as galiellalactone level at 10 mg/kg, po by LC-MS/MS analysis; type: ADME, organism-based; parameters: dose 10 mg/kg, route oral, time infinity; settings: in vivo; summary of the method: as §1
Mus musculus [20] = assay: Toxicity in CD1 mouse assessed as change in body weight at 400 mg/kg, administered as single dose through oral gavage measured on day 8 (reference value: 32.28 +/- 4.42 g); type: organism-based; settings: in vivo
Mus musculus [21] = assay: AUC (0 to t) in mouse plasma assessed as galiellalactone level at 100 mg/kg, po by LC-MS/MS analysis; type: ADME, organism-based; settings: in vivo; summary of the method: as §1

## COC(=O)[C@H](CS[C@H]1C2C(=O)O[C@@H]3CC[C@H](C[C@@H]1C)[C@]23O)NC(C)=O (stereo partly drawn)
Mus musculus [1]
  Activity: 32.52 g
Mus musculus [2]
  Tmax: 15 min
Mus musculus [3]
  Cmax: 7478 ng/mL
Mus musculus [4]
  Activity: 33.02 g
Mus musculus [5]
  AUCt: 213 µg/mL/min
Plasma
  t1/2: < 5 min
Mus musculus [6]
  Activity: 35.3 g
Mus musculus [7]
  AUC: 215 µg/mL/min
Mus musculus [8]
  Activity: Non-toxic
Hepatocyte
  Drug metabolism: metabolite_detected
[9]
  MTD: 400 mg/kg
Mus musculus [10]
  t1/2(app): 92 min
[11]
  Activity: Active
[12]
  half-life at 10 µM: > 150 min
Mus musculus [13]
  Activity: 33.16 g
Mus musculus [14]
  AUCt: 117 µg/mL/min
DU-145 [15]
  inhibition: Active
Mus musculus [16]
  Activity: 31.12 g
DU-145 [17]
  inhibition: Active
Mus musculus [18]
  Cmax: 3733 ng/mL
Mus musculus [19]
  AUC: 120 µg/mL/min
Mus musculus [20]
  Activity: 32.1 g
Mus musculus [21]
  AUCt: 676 µg/mL/min
